Hits are enriched below; roughly 2.9% of the tested compounds scored in any of these assays.
HTRA1 inh: HTRA1 serine protease inhibitors, primary screen, biochemical, fluorescence polarization, HTS. Q92743. AID 504803, 2011. 340,000 tested, 0.5% active. recombinant HTRA1, FP-rhodamine activity-based probe. inhibition, % at 5.96 µM; in the data active = inhibition above about 36%;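 also: 0% = enzyme with DMSO and 100% = wells lacking enzyme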
PRMT1 FP inh: PRMT1 methyltransferase inhibitors, primary screen, biochemical, fluorescence polarization. Protein arginine N-methyltransferase 1 (Homo sapiens), Q99873. recombinant PRMT1, activity-based probe fluorescence polarization. inhibition, % at 2.79 µM. 370,000 tested, 1.3% active;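 active = inhibition above about 21% made by adding two undisclosed values, limit read from the data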
Target sequence (Q99873 whole entry, looked up): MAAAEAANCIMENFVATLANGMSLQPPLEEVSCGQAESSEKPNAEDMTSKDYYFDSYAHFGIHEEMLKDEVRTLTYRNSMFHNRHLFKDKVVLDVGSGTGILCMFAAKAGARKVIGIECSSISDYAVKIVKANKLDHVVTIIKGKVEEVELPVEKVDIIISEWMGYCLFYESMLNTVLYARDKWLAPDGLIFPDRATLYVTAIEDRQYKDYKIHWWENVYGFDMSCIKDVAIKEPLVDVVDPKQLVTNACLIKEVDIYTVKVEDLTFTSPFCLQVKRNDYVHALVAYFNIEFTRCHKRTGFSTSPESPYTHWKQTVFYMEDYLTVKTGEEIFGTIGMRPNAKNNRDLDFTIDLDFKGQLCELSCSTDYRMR
mABHD4 FP: ABHD4 inhibitors, primary screen, biochemical, fluorescence polarization, mouse; purified mABHD4, FP-Rh probe fluorescence polarization; inhibition, % at 8.92 µM; (Lyso)-N-acylphosphatidylethanolamine lipase (Mus musculus), Q8VD66; 370,000 tested, 0.54% active;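 active = inhibition exceeding the mean over every tested compound plus 3 SD, cut at about 30% in these data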;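 also: 0% = plate median of compound wells and 100% = S159A mutant with DMSO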
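Assay system: mouse ABHD4 enzyme, wild type / Also added: fluorescent activity-based probe FP-Rh / Doses: single nominal dose of 8.92 µM, 0.89% DMSO final / Timing: 45 min compound pre-incubation plus 60 min probe step, 25 °C / Signal: FP readout, ex 525 nm / em 598 nm / Control set: S159A mutant/DMSO as 100%, compound-well median as 0%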
TCR-CD3 inh: inhibitors of human TCR-CD3 interaction, primary screen, biochemical, fluorescence, TAMRA-labeled TCR probe; T-cell receptor (TCR); inhibition, % at 9.4 µM; 360,000 tested, 0.37% active;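 also: recombinant mutant TCR 2C K166C tagged with TAMRA read by polarization; 0% = receptor in buffer alone and 100% = receptor with positive control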
SIAE primary: human SIAE inhibitors, primary screen, biochemical, fluorescence polarization, FP-Rh probe, 1536-well HTS. inhibition, % at 9.66 µM. Sialate O-acetylesterase (Homo sapiens), Q9HAT2. AID 1053197, 2014. 370,000 tested, 0.69% active. SIAE FP-Rh probe binding;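 active = inhibition above a cutoff: mean of compounds within the control limits plus 3 SD of those, cut at about 17% in these data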;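 also: 0% = plate median of compound wells and 100% = probe without SIAE protein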
ATG4B inhibitor: ATG4B protease inhibitors, primary screen, biochemical, fluorescence, uHTS; 340,000 tested, 0.51% active; inhibition, % at 8.33 µM; AID 504462, 2011; ATG4B cleavage of LC3-PLA2, NBD-HPC fluorescence, 1 h; in the data active = inhibition above about 40%
BSA TAMRA ctr: compounds interfering with TAMRA-BSA probe, counter-screen for TCR-CD3 interaction inhibitor project, biochemical, fluorescence, TAMRA-labeled BSA; shares compounds with TCR-CD3 inh; TAMRA-labeled BSA probe fluorescence counterscreen; inhibition, % at 9.4 µM; 1,200 tested, 10% active; AID 652035, 2013; in the data active = inhibition above about 23%;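 also: 0% = buffer low control and 100% = reference high control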
TCR-CD3 inh conf: TCR-CD3 interaction inhibitors, retest, confirmation, biochemical, fluorescence, TAMRA-labeled TCR probe. AID 652036, 2013. 1,200 tested, 48% active. inhibition, % at 9.4 µM. TAMRA-labeled TCR probe fluorescence binding assay. shares compounds with TCR-CD3 inh
* hit, by the source's call; . = no result given. Rule as the data show it, unless noted: active = inhibition above about 19%; inactive = the rest.

SMILES	HTRA1 inh	PRMT1 FP inh	mABHD4 FP	TCR-CD3 inh	SIAE primary	ATG4B inhibitor	BSA TAMRA ctr	TCR-CD3 inh conf
O=c1ccc2cc3c([nH]c4ccc(Br)cc43)oc-2c1O	62*	91*	60*	38*	64*	.	-36	14
CCOc1ccccc1/C=N/NC(=O)c1cccc(S(=O)(=O)N(CC)CC)c1	-2	1	-2	5	-6	-6	.	.
O=C1CCC[C@H]2C[C@H](NCc3ccc(Cl)c(C(F)(F)F)c3)CC[C@]23CCCN13	.	-2	6	.	4	.	.	.
COc1ccccc1OCc1ccc(C(=O)Nc2ccncc2)o1	-4	-2	-4	32*	-5	-12	3	1
O=C(NNC(=O)C1CCN(S(=O)(=O)c2c(Cl)cccc2Cl)CC1)c1ccccc1O	15	1	8	31*	6	0	-11	27*
COc1ccc(-c2cnnn2-c2ccc(NC(=O)c3ccc(S(=O)(=O)N4CCCCC4)cc3)cc2)cc1	-64	3	-60	24*	-82	-20	29*	39*
C#CCN1CC(N(C)CCOC(=O)c2cc3ccccc3[nH]2)CS1(=O)=O (centres undefined)	.	2	4	.	2	.	.	.
CCOc1cc(C(N)=O)cc(Br)c1OCC	-3	-2	0	11	10	17	.	.
O=C(Nc1ccc(Cl)c(Cl)c1)Oc1ccc(NC(=O)c2ccco2)cc1	-30	-2	-57	40*	-132	3	4	15
Cc1ccc(NC(=S)Nc2ccc(C(C)C)cc2)cc1S(=O)(=O)N1CCCCCC1	-63	7	-56	22*	-103	3	1	14
O=C(C1CCCN(S(=O)(=O)c2ccc([N+](=O)[O-])cc2)C1)N1CCN(Cc2ccccc2)CC1 (centres undefined)	.	0	1	.	-3	.	.	.
COc1cc(C2NC(=O)CCC2[N+](=O)[O-])cc(OC)c1OC (centres undefined)	-1	2	-8	23*	-3	-6	-2	-3
COc1ccc(C(=O)NNC(=S)NC(=O)c2ccc(F)cc2)cc1Br	.	-10	4	20*	0	1	-5	5
O=c1c(-c2c(O)cc(O)c3c(=O)cc(-c4ccc(O)cc4)oc23)c(-c2ccc(O)cc2)oc2cc(O)cc(O)c12	12	5	-71	31*	-36	14	-2	23*
O=C(COC(=O)CCc1nc2ccccc2n1-c1ccccc1)Nc1cccc(Cl)c1	-11	2	-3	-2	4	25	.	.
COC(=O)c1cc(O)c(O)c(O)c1	13	4	12	22*	8	-8	-1	20*
Cc1onc(-c2ccccc2)c1C(=O)NN=Cc1cc(Cl)cc(Cl)c1O	.	-1	13	27*	8	.	-12	34*
CCOC(=O)CC[C@@]1(C(=O)OCC)C[C@@H](CC(=O)N2CCCC2)C(=O)N2CCCC=C21	.	0	-10	.	-2	.	.	.
O[C@H](COc1cccc(C(F)(F)F)c1)CN1CCC(C(O)(c2ccccc2)c2ccccc2)CC1	.	-1	8	.	-8	.	.	.
CCc1cc(/C(Cc2cscn2)=N\O)c(O)cc1O	9	5	4	-2	14	-13	.	.
C=CCSC1=N/C(=C\c2sccc2C)C(=O)S1	-12	6	9	0	-3	4	.	.
CCC[C@@H](CNC)NC[C@H](Cc1ccccc1)NCCCCc1ccccc1	2	4	17	-7	-1	5	.	.
CS(=O)(=O)N1CCSC1c1ccc(Br)cc1 (centres undefined)	4	0	-5	2	-3	0	.	.
CNC(=S)NNC(=O)c1cccn(Cc2cccc(C(F)(F)F)c2)c1=O	5	-4	3	26*	5	-2	-1	25*
COc1cccc(NC(=S)N/N=C2\CC3CCC2(C)C3(C)C)c1 (centres undefined)	-17	1	0	-2	10	1	.	.
SMILES	HTRA1 inh	PRMT1 FP inh	mABHD4 FP	TCR-CD3 inh	SIAE primary	ATG4B inhibitor	BSA TAMRA ctr	TCR-CD3 inh conf
CCOC(=O)C1=CCN(S(=O)(=O)c2cccc(Cl)c2)C1c1cccc(F)c1 (centres undefined)	.	-1	-8	65*	-6	.	5	4
Cc1ccc(O)c(-c2cc(C(=O)Nc3ccc(S(=O)(=O)Nc4nccc(C)n4)cc3)[nH]n2)c1	-35	0	-31	60*	-27	2	-8	32*
Cc1ccc(S(=O)(=O)N2CCCC2c2cccc3[nH]cc(C)c23)cc1 (centres undefined)	.	1	1	.	-2	.	.	.
C[C@H]1[C@H](N)CC[C@@]23CCCN2C(=O)CCC[C@@H]13	.	1	0	.	2	.	.	.
CC(=O)Nc1ccc(S(=O)(=O)NC2(C(F)(F)F)NC(=O)N(CC(C)C)C2=O)cc1 (centres undefined)	-7	-1	1	5	-3	-4	.	.
CCOC(=O)c1sc(NC(=O)C(CC)OC(=O)c2ccco2)nc1C (centres undefined)	-5	-1	-5	19*	-12	2	-1	-1
CCOC(=O)C1CCN(C(=O)C(C)(C)NC(=O)Nc2ccc3c(c2)CCC3)CC1	.	4	1	.	4	.	.	.
O=C(O)c1ccccc1C(=O)Nc1ccc(Oc2cccc3ccccc23)cc1	-6	3	4	-4	7	29	.	.
Cc1cccc(NC(=O)[C@@H]2CC(=O)O[C@@H]2c2ccccc2)c1C	.	-3	7	.	1	.	.	.
COc1ccc(CN2C[C@]3(C=C(C)Cn4c(=O)n(-c5ccccc5)c(=O)n43)N=C2NC(=O)c2ccccc2)c(OC)c1	.	1	0	.	2	.	.	.
COc1ccc(C2=NOC(C)(c3nnc(-c4ccc(Cl)cc4)o3)C2)cc1 (centres undefined)	-15	-1	-7	34*	5	3	0	0

High-throughput results (PubChem)
